Holding throughout (format): functional
A short description of assay [1]: Antiviral activity against herpesvirus […] cells in tissue culture. To be noted: Homo sapiens; read-out: ID50 (the source's name).
Assay [2] deals with Human alphaherpesvirus 2. Put plainly: Antiviral activity against herpesvirus HSV-2 in G strain in tissue culture. To be noted: read-out: ID50 (the source's name). In a few lines: (§1)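 HSV-1 strain BWS or HSV-2 strain G plaque-reduction assay in Vero cells; ID50 reported in µg/mL.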
The test system of assay [3] is Vero. Briefly: Antiviral activity against herpesvirus vero cells in tissue culture. To be noted: Chlorocebus sabaeus, read-out: ID50 (the source's name).
The test system of assay [4] is Human alphaherpesvirus 1. Briefly: Antiviral activity against herpesvirus HSV-1 in BWS strain in tissue culture. The following applies: read-out: ID50 (the source's name). The method in brief: as §1
Assay [5] concerns Human betaherpesvirus 5. Briefly: Antiviral activity against herpesvirus HCMV in AD-169 strain in tissue culture. The following applies: read-out: ID50 (the source's name). The method in brief:
(§2)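 HCMV strain AD-169 plaque-reduction assay in MRC-5 cells (human lung fibroblasts); ID50 reported in µg/mL.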

For assay [6], the system named is Human alphaherpesvirus 2. Briefly: Antiviral activity against herpesvirus HSV-2 in G strain in tissue culture in Vero cells. To be noted: Human alphaherpesvirus 2, Vero; read-out: ID50 (the source's name). The method in brief: as §1
In assay [7] the test system is Human betaherpesvirus 5. Put plainly: Antiviral activity against herpesvirus HCMV in AD-169 strain in […] cells. To be noted: read-out: ID50 (the source's name). In a few lines:
as §2

Assay [8] is described as follows: Antiviral activity against herpesvirus […] cells in tissue culture. The following applies: Homo sapiens; read-out: ID50 (the source's name).
Assay [9] deals with Human alphaherpesvirus 1. Briefly: Antiviral activity against herpesvirus HSV-1 in BWS strain in Vero cells. To be noted: Human alphaherpesvirus 1, Vero; read-out: ID50 (the source's name). The method in brief: as §1
For assay [10], the system named is Vero. Briefly: Antiviral activity against herpesvirus vero cells in tissue culture. To be noted: Chlorocebus sabaeus, read-out: ID50 (the source's name).

≈ marks a conversion by molar mass, not a printed value.

Turning to `Nc1nc2c(ncn2COC(CO)CO)c(=O)[nH]1` [GANCICLOVIR], the IC50 in assay [1] was more than 100 µg/mL; with Human alphaherpesvirus 2 [2] it was 1.6 µg/mL (≈ 6.27 µM); in the assay on Vero [3], more than 100 µg/mL; with Human alphaherpesvirus 1 [4] it was 0.2 µg/mL (≈ 0.784 µM); in the assay on Human betaherpesvirus 5 [5], 5 µg/mL (≈ 19.6 µM).

For the compound `Nc1ncnc2c1ncn2CC[C@@H](CO)OCP(=O)(O)O`, the IC50 (in the assay on Human alphaherpesvirus 2 [6]; with Human betaherpesvirus 5 [7]; in assay [8]; with Human alphaherpesvirus 1 [9]; in the assay on Vero [10]) was more than 100 µg/mL each time.

Turning to `Nc1nc(O)c2ncn(CC[C@@H](CO)OCP(=O)(O)O)c2n1`, the IC50 in the assay on Human alphaherpesvirus 2 [6] is 97 µg/mL (≈ 291 µM); in the assay on Human betaherpesvirus 5 [7], 1 µg/mL (≈ 3 µM); in assay [8] it was 10 µg/mL (≈ 30 µM); in the assay on Human alphaherpesvirus 1 [9], more than 100 µg/mL; with Vero [10] it was more than 100 µg/mL.

In the case of `Nc1ccn(CC[C@@H](CO)OCP(=O)(O)O)c(=O)n1`, the IC50 (in the assay on Human alphaherpesvirus 2 [6]; in the assay on Human betaherpesvirus 5 [7]; in [8]; with Human alphaherpesvirus 1 [9]; in the assay on Vero [10]) was more than 100 µg/mL throughout.

The values are drawn from ChEMBL document CHEMBL1125064, “Synthesis and antiviral activity of (S)-9-[4-hydroxy-3-(phosphonomethoxy)butyl]guanine” (1990).
